Source: PubChem BioAssay (SRMLSC)
Many of the other results were omitted from the sample, so hits are more common in it than they were.
H69AR growth 86K: proliferation blockers of H69AR lung cancer cells, primary screen, cell-based, human, 86K library; AID 598, 2007; viability, % at 10 µM; actives 6% (n = 85,000); H69AR lung tumor viability, ATP luminescence, 72 h; hits give low values;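 active means viability at or below 40%; inactive means viability above 40%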;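 further: multidrug resistant small cell line overexpressing MRP-1 efflux transporter; 100% = mean luminescence of untreated control wells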
HUVEC prolif 384: inhibitors of HUVEC proliferation, primary screen, cell-based, 384-well | CellTiter-Glo luminescence, 72 h; hits give low values | viability, % at 10 µM (by protocol) | actives 1.1% (n = 86,000) | AID 648, 2007;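 active means viability at or below 30%; inactive means viability above 30%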;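 further: 100% = median luminescence of DMSO-only cell control wells on each plate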
bCat KO growth: primary screen for growth suppressors in beta-catenin knockout HCT116 cells (colon tumor, human); HCT116 beta-catenin knockout viability, CellTiter-Glo, 60 h; hits give low values; viability, % at 10 µM; actives 1.5% (n = 140,000); AID 818, 2007;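 active means viability at or under a set limit, the compound median less 4 SD, cut at about 6% in these data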;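 further: 0% = Hyamine 1622 control at 20 µM and 100% = untreated cell control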
HCT116 PTEN-null: growth suppression of PTEN-null HCT116, primary screen, cell-based, CellTiter-Glo | HCT116 PTEN-null viability, 60 h; hits give low values | viability, % at 10 µM | actives 1.2% (n = 140,000) | AID 827, 2007;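 active means viability at or below a set limit, 4 SD under the median of all tested compounds, cut at about 3.7% in these data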;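 further: PTEN knockout HCT116 line with beta catenin targeted HCT116 as companion control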
Lung fibro prol: antiproliferative effect on LL 47 fibroblasts – human, LL 47 cells, CellTiter-Glo luminescence, primary screen | LL 47 human lung fibroblast viability, ATP luminescence; hits give low values | viability, % at 10 µM | actives 1.1% (n = 85,000);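 active means viability at or below 50% in the single dose screen; inactive means viability above 50%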;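 further: compound exposure lasted 72 h before the ATP readout; 100% = median luminescence of untreated cell-only wells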
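Test system: LL 47 human lung fibroblasts / Incubation: 72 h compound exposure at 37 °C after overnight plating / Technique: luminescent ATP detection, CellTiter-Glo / Compound dosing: 0.1% DMSO in all compound wells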
* = called active by the depositor; / = no result given.

SMILES	H69AR growth 86K	HUVEC prolif 384	bCat KO growth	HCT116 PTEN-null	Lung fibro prol
COc1ccc(C(=O)NCc2nnc(SCC(=O)Nc3nc4ccccc4s3)o2)cc1OC	/	/	92.9	92.6	/
COCCCNC(=O)c1c(NC(=O)C2COc3ccccc3O2)sc2c1CCCC2 (configuration not stated)	34.7*	76.9	91.0	80.3	100.7
CSc1cccc(NC(=O)Nc2ccc(Cl)cc2)c1	85.8	96.8	62.2	63.4	94.1
COc1ccccc1N1CCN(C(=O)c2sc3nc(-c4ccc(F)cc4)cn3c2C)CC1	57.4	63.7	62.1	69.0	99.4
O=C1c2ccccc2C(=O)C1c1ccc2ccccc2n1	28.1*	38.5	86.0	80.3	62.2
Cc1ccc(N=C2NC(=O)CS2)cc1	97.2	89.3	90.2	101.5	104.0
CCOC(=O)C1=C(C)OC(N)=C(C#N)C1c1cc2c(cc1Br)OCO2 (configuration not stated)	30.0*	89.0	85.3	87.1	91.8
Fc1ccc(-c2nc3n(n2)Cc2ccccc2-3)cc1	36.6*	73.2	50.7	52.5	73.5
CCN(CC)c1ccc(/C=C2/SC(=O)N(C(C)C)C2=O)o1	/	/	5.6*	5.2	/
CCOc1ccc(C(C)(C)C)cc1S(=O)(=O)N1CCOCC1	79.7	90.4	77.0	79.1	97.3
Cc1ccc(-n2nnnc2SCC(=O)Nc2ccc3c(c2)COC3=O)cc1C	95.1	89.5	82.8	80.0	27.3*
CN(C)CCCN(C(=O)c1sc2ccccc2c1Cl)c1nc2ccc(F)cc2s1	/	/	102.4	97.7	/
CCCCSc1nc(SCC(=O)NCc2ccco2)c2c3c(sc2n1)COC(C)(CC)C3 (configuration not stated)	/	/	75.5	73.8	/
CN(C)c1ccc(N/C=C/C(=O)c2ccco2)cc1	64.9	72.5	61.6	59.5	107.2
FC(F)(F)c1cc(-c2ccco2)nc(N2CCN(c3ccccc3)CC2)n1	69.9	97.4	83.6	75.9	90.3
COc1ccc(NC(=O)/C(Cl)=C(/Cl)S(=O)Cc2ccccc2)cn1 (configuration not stated)	1.7*	2.2*	1.5*	1.5*	1.2*
Oc1c(I)cc(Cl)c2cccnc12	8.3*	12.1*	17.6	7.5	70.0
Cn1c(C(=O)O)c(CC(=O)N2CCC(Cc3ccccc3)CC2)c2ccccc21	96.7	89.9	93.7	98.0	98.7
CCN(CC)CCCNC(CC(=O)Nc1cccc([N+](=O)[O-])c1)C(=O)O (configuration not stated)	/	/	91.9	89.7	/
CCOC(=O)c1ccc(NC(=O)CSc2nc(NC(=O)c3ccccc3)c3c(C)c(C)oc3n2)cc1	21.8*	93.3	81.4	65.7	97.0
O=C(Nc1ccc(N2CCOCC2)c(Cl)c1)c1cc(F)c(F)cc1Cl	71.6	97.3	65.1	58.0	104.9
COc1ccc(S(=O)(=O)Nc2ccccc2C)cc1	12.5*	53.3	45.8	37.8	77.9
CCOC(=O)N1CCC(n2c(=S)[nH]c3cc(OCC)c(OCC)cc3c2=O)CC1	22.3*	27.5*	86.4	84.4	12.2*
O=c1sc(/C=N/Nc2ccccc2)c(Cl)n1Cc1ccccc1	/	/	86.8	75.9	/
O=c1cc(Nc2ccc3c(c2)OCCO3)[nH]c(=O)n1Cc1ccc(F)cc1	96.3	85.3	90.6	85.9	93.6
SMILES	H69AR growth 86K	HUVEC prolif 384	bCat KO growth	HCT116 PTEN-null	Lung fibro prol
CCOc1ccccc1NC(=O)c1nc[nH]c1C(=O)Nc1ccccc1OCC	56.2	74.7	85.4	81.2	80.6
COc1cc(CNc2ccc(CNc3ncn[nH]3)cc2)ccc1OCc1ccccc1	/	/	37.9	57.4	/
CCOc1ccccc1NC(=O)C(=O)/C=C(\O)c1cc(OC)ccc1OC	8.4*	70.7	76.7	86.1	81.4
CCOC(=O)N1CCN(S(=O)(=O)c2ccc(C(=O)Nc3nc4ccccc4s3)cc2)CC1	13.2*	67.7	68.0	73.0	84.2
CCCc1cc(=O)[nH]c(/N=C(/NC(=O)c2ccccc2)Nc2ccc3c(c2)OCCO3)n1	32.4*	55.4	/	/	75.9
CCC1CCCCN1C(=O)CSc1nnc(-c2c[nH]c3ccccc23)o1 (configuration not stated)	34.5*	108.5	75.2	79.5	93.4
CC1(C)CC(=O)C(C=NCCN2CCN(C(=S)Nc3ccc(F)cc3)CC2)=C(O)C1	/	/	93.4	94.9	/
O=C(O/N=C\c1ccc(N2CCCCC2)c([N+](=O)[O-])c1)c1ccc(Cl)cc1Cl	/	/	94.6	91.0	/
Cc1ccc(-c2nc3ncccc3o2)cc1NC(=O)c1sc2ccccc2c1Cl	/	/	59.2	49.1	/
NC(=O)c1c(NC(=O)c2ccco2)sc2c1CCC2	62.6	75.5	89.5	92.0	89.5
Cc1ccnc(NC(=O)CCCOc2cc(=O)n(C)c3ccccc23)c1	/	/	5.4*	2.9*	/
O=C(CSc1nnnn1C1CCCCC1)NCc1ccccc1	92.1	100.3	90.7	88.2	100.6
FC(F)(F)c1cc(-c2ccco2)nc(-n2cnc3ccccc32)n1	24.5*	82.3	84.9	73.5	95.3
O=C(CN1C2CCCC1CC(NC(=O)c1ccccc1)C2)Nc1nccs1 (configuration not stated)	93.5	97.4	105.6	92.0	104.9
O=C(O)C1CCCN1C(=O)OCc1ccccc1 (configuration not stated)	94.8	105.1	101.0	100.3	95.5
Cc1ccc2nc(C(F)(F)F)c(C#N)c(N)c2c1	/	/	3.6*	4.4	/
CCc1nnc(NC(=O)c2cccc(C(=O)Nc3nnc(CC)s3)n2)s1	3.7*	3.7*	5.0*	2.2*	4.8*
CCN(CC)C(=S)SSC(=S)N(CC)CC	/	/	1.1*	0.9*	/
COC(=O)c1c(NC(=O)CSc2nc3ccccc3c(=O)n2Cc2ccco2)sc(C)c1C	/	/	40.6	60.8	/
COC(=O)CCC(=O)NC(=S)Nc1cc(Cl)ccc1Cl	/	/	80.9	75.0	/
COc1ccc(-c2noc(-c3ccccc3C(=O)Nc3cccnc3)n2)cc1	75.5	87.3	85.6	79.7	94.5
COc1ccc2cc(/C=C/C(=O)c3ccco3)c(Cl)nc2c1	15.7*	72.8	46.7	42.0	84.8
CCN1C(=O)C(O)(CC(=O)c2ccc3c(c2)OCCO3)c2ccccc21 (configuration not stated)	102.5	99.6	104.4	93.1	96.8
CC1=CC(C)(C)Nc2ccc(OC(=O)c3ccco3)cc21	/	/	1.6*	1.3*	/
COC(=O)c1ccc(NC(=O)C(=O)N2CCN(C(=S)Nc3ccc(C)cc3)CC2)cc1	/	/	91.1	97.0	/
COc1ccc(-n2cccc2/C=C/[N+](=O)[O-])cc1	/	/	2.2*	2.8*	/
